TRPN1 ag = agonists of zebrafish TRPN1 channel; actives 0.18% (n = 220,000); HEK293 zebrafish TRPN1-YFP, Fluo-8 calcium fluorescence; 100% = response to 87 µM carbachol; AID 1424; activation, % at 3 µM;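 active = activation above its plate's cutoff, the mean activation of test wells on that plate plus 3 SD, cut at about 19% in these data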
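Control set: carbachol 87 µM as high control, DMSO as low control; system: HEK293 stable line with zebrafish TRPN1-YFP; read-out: % activation versus carbachol response; detection: intracellular calcium fluorescence with Fluo-8; doses: single test compound dose, 3 µM nominal, 0.3% DMSO; schedule: dye 1 h 37 °C plus 30 min RT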
V1R ag counter = counter-screen for oxytocin receptor agonists: human V1a receptor agonists | CHO-V1R cells, Fluo-8 calcium fluorescence, agonist mode; 0% DMSO, 100% 3 nM vasopressin | activation, % at 3 µM | actives 0.25% (n = 320,000) | AID 2797;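 active = activation above the mean activation of all tested compounds plus 3 SD, per screening run, cut at about 20% in these data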;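 also: signal is peak over basal fluorescence ratio across a 100 second FLIPR read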
Target sequence (P37288 whole entry, looked up): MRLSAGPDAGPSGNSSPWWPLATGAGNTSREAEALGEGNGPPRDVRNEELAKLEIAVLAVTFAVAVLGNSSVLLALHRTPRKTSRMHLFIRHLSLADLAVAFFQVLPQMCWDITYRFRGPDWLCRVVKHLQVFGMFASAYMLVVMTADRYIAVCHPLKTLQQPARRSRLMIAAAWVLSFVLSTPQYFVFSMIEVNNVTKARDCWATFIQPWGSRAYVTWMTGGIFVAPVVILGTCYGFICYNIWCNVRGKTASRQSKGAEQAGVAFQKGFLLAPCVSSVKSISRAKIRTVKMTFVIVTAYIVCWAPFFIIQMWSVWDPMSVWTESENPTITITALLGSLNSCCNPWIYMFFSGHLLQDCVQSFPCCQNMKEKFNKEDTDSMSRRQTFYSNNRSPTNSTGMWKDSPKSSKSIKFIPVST
CRFR2-BP ag = agonists of human CRF-binding protein/CRF-R2 receptor complex. activation, % at 13.2 µM. actives 0.46% (n = 350,000). HEK293 CRF-R2/CRF-BP, calcium dye fluorescence (FLIPR); percent of saturating CRF peptide response;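 active = activation of at least 50%, plus an integration ratio under a set limit after plate pattern correction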
OXTR potentiator = human OXTR potentiation. P30559. CHO-OTR cells, Fluo-8 calcium fluorescence, potentiator mode; 0% = oxytocin EC15, 100% = EC100. activation, % at 3 µM. actives 0.061% (n = 320,000);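 active = activation above that plate's cutoff, the mean activation of tested compounds plus 3 SD, cut at about 6.6% in these data, passing the limit was not always enough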
Target sequence (P30559 whole entry, looked up): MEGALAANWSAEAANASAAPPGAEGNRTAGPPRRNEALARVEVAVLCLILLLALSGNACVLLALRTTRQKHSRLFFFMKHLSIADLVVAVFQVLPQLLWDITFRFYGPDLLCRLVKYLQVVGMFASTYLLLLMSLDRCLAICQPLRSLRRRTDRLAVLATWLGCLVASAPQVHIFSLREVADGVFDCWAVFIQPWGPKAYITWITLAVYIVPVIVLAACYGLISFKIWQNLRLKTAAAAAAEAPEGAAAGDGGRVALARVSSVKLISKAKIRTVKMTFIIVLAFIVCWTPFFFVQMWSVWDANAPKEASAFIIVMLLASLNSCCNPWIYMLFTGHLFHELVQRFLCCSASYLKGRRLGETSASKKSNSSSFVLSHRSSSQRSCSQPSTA
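test system = CHO-OTR cells, human receptor | compound = single-point 3.0 µM | schedule = 6 min compound pre-incubation at room temperature, 100 s kinetic read | signal = Fluo-8 no-wash calcium dye fluorescence, excitation 470-495 nm, emission 515-575 nm | repeats = single well per compound, singlicate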
TRPML3 ag = activates the human TRPML3 channel | activation, % at 3 µM | Q8TDD5 | actives 0.29% (n = 220,000) | HEK293 TRPML3-YFP, Fluo-8 calcium fluorescence; 100% = the carbachol control signal | AID 1448;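 active = activation above its plate's cutoff, the mean activation of the plate's test wells plus 3 SD, cut at about 12% in these data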
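Material: TRPML3-YFP stable HEK293 cells | Dosing: One concentration, 3 µM nominal, 0.3% DMSO | Timing: 125 s total fluorescence read per well | Technique: Fluo-8 calcium dye fluorescence, ex 470-495, em 515-575 nm | Measure: Percent activation from peak-to-basal fluorescence ratio, scaled between DMSO and carbachol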
OXTR ag = human OXTR agonism | CHO-OTR cells, Fluo-8 calcium fluorescence; normalized: DMSO 0%, oxytocin 100% | P30559 | activation, % at 3 µM | actives 0.32% (n = 320,000);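 active = activation above the mean of all tested compounds plus 3 SD, cutoff set per screening run, cut at about 20% in these data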;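 also: peak over basal fluorescence ratio from a 100 s FLIPR kinetic read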
Each line names hits and unclear results; the compound was inactive in the other large screens. This is a sample that favours compounds with a hit; in the whole collection about 0.83% have one here.

CCN(CC)C(=O)c1ccc(/C=C/c2c[nH]c3ccccc23)[n+](C)c1	CRFR2-BP ag 54
CCCCC1(C)NC(=O)N(CC(=O)N2CCc3ccccc32)C1=O (configuration not stated)	none (no result: TRPN1 ag, TRPML3 ag)
COc1ccc(Br)cc1/C=N/n1c(COc2ccccc2)n[nH]c1=S	none (no result: TRPN1 ag, TRPML3 ag)
Cc1ccc2[nH]c(C(=O)N/N=C/c3ccc([N+](=O)[O-])cc3)c(C)c2c1	none (no result: TRPN1 ag, V1R ag counter, OXTR potentiator, TRPML3 ag, OXTR ag)
CC[n+]1c(/C=C/c2c[nH]c3ccccc23)ccc2cc(C)ccc21	TRPN1 ag 30, CRFR2-BP ag 271 (no result: V1R ag counter, OXTR potentiator, OXTR ag)
Cc1ccc(-n2ncc(-c3n[nH]c(=S)o3)c2N)cc1C	none (no result: TRPN1 ag, V1R ag counter, OXTR potentiator, TRPML3 ag, OXTR ag)
O=C(N/N=C/c1c(O)ccc2ccccc12)c1cccnc1	none (no result: TRPN1 ag, TRPML3 ag)
COc1cc(/C=C/C(=O)O)ccc1O	none (no result: TRPN1 ag, TRPML3 ag)
CCOC(=O)C1C(c2ccc3c(c2)OCO3)NC(=O)NC1(O)C(F)(F)F (configuration not stated)	TRPN1 ag 28.3
S=C(Nc1ccc(Cl)c(Cl)c1)NC1CCN(Cc2ccccc2)CC1	V1R ag counter 39, OXTR ag 42
Cc1ccc(C2(C)NC(=O)N(CC(=O)Nc3ccc4c(c3)OCO4)C2=O)cc1 (configuration not stated)	none
S=C(Nc1ccc(Cl)cc1)NC1CC2CCC(C1)N2Cc1ccccc1 (configuration not stated)	OXTR ag 21
CNC(=O)c1[nH]cnc1C(=O)Nc1ccccc1	none (no result: TRPN1 ag, TRPML3 ag)
COCC(=O)N(C)C[C@H]1Oc2ncc(Br)cc2C(=O)N([C@@H](C)CO)C[C@H]1C	none (no result: TRPN1 ag, V1R ag counter, OXTR potentiator, TRPML3 ag, OXTR ag)
O=C(N/N=C/c1ccc(O)c2ncccc12)c1cccc(Br)c1	CRFR2-BP ag 123.9
CCOc1cc(/C=C2\NC(=S)N(c3c(C)n(C)n(-c4ccccc4)c3=O)C2=O)ccc1O	none
COc1cc(/C=C/C(=O)/C=C(O)/C=C/c2ccc(O)c(OC)c2)ccc1O	V1R ag counter 40.9, CRFR2-BP ag 130.4, OXTR ag 32.8 (no result: TRPN1 ag, TRPML3 ag)
CC1(c2ccc(OC(F)F)cc2)NC(=O)N(CC(=O)NC2CCCCC2)C1=O (configuration not stated)	none
CCOC(=O)CSc1nc(N2CCOCC2)c2c(c1C#N)CC(C)(C)N(C)C2	CRFR2-BP ag 196.0
CSc1nnc(C)c(/C=C/Nc2ccc(C)cc2)n1	CRFR2-BP ag 105.1
CC1=CC(C)(C)N(C(=O)CSc2nnc(N)s2)c2ccccc21	CRFR2-BP ag 53
O=C1C[C@@H]2c3c(cccc3CN1Cc1ccc(Cl)cc1)C[C@@H](O)[C@H]2O	none (no result: TRPN1 ag, V1R ag counter, OXTR potentiator, TRPML3 ag, OXTR ag)
COc1ccc(C2=CC(=O)CC(C)(C)C2)cc1OC	none (no result: TRPN1 ag, TRPML3 ag)
O=[N+]([O-])c1ccc(NC(=S)NCCc2ccccc2)cc1	TRPN1 ag 19.0, TRPML3 ag 12.4
Clc1nc(Nc2ccc(N3CCOCC3)cc2)c2ccccc2n1	none
Nc1cc(Cl)ccc1Nc1ccncc1	none (no result: TRPN1 ag, V1R ag counter, OXTR potentiator, TRPML3 ag, OXTR ag)
O=Cc1c(-c2ccccc2)cc2oc3ccccc3cc1-2	none (no result: TRPN1 ag, TRPML3 ag)
CCCCc1ccc(NC=C2C(=O)OC3(CCCCC3)OC2=O)cc1	CRFR2-BP ag 145
Cc1cccc(-n2ncc3c(=O)[nH]c(SCC(=O)NCCC4=CCCCC4)nc32)c1	none (no result: TRPN1 ag, TRPML3 ag)
O=C(OCC(=O)N1N=C(c2ccc(Cl)cc2)CC1c1ccco1)c1ccco1 (configuration not stated)	CRFR2-BP ag 240
C=CCN1C(=O)/C(=C2/Sc3ccc(OC)cc3N2CC)SC1=S	CRFR2-BP ag 68 (no result: TRPN1 ag, TRPML3 ag)
COc1ccc(OC)c(C2=C/C(=C/c3ccccn3)C(=O)O2)c1	CRFR2-BP ag 76
O=C(NCc1ccccc1Br)c1cccc2c1C(=O)c1ccc(N3CCC(Cc4ccccc4)CC3)cc1S2(=O)=O	CRFR2-BP ag 61 (no result: TRPN1 ag, TRPML3 ag)
CCCCCCc1cc2cc(C(=O)NC)c(=N)oc2cc1O	CRFR2-BP ag 285.6
CC(=O)Oc1ccc(C(=O)Cc2ccc3ccccc3n2)c(O)c1C	none
CCOC(=O)Nc1ccc2nc(-c3cscn3)[nH]c2c1	none (no result: TRPN1 ag, V1R ag counter, OXTR potentiator, TRPML3 ag, OXTR ag)
O=S(=O)(Nc1nc2ccccc2nc1Nc1ccc(N2CCOCC2)cc1)c1cc(Cl)ccc1Cl	CRFR2-BP ag 51
COc1cccc(CNC(=O)Cn2c(=O)n(CCC(=O)N3CCCCC3)c(=O)c3sccc32)c1	none (no result: TRPN1 ag, TRPML3 ag)
CCOC(=O)c1cn(Cc2ccccc2)c(C(=O)OC(C)(C)C)c1O	V1R ag counter 28, CRFR2-BP ag 62, OXTR ag 52 (no result: TRPN1 ag, TRPML3 ag)
CCCCN1C(=O)/C(=C2/Sc3ccc(OC)cc3N2CC)SC1=S	none (no result: TRPN1 ag, TRPML3 ag)
CCC1CCCCN1CC(=O)c1c(C)[nH]c2ccccc12 (configuration not stated)	CRFR2-BP ag 106.6
NC(=O)N/N=C/c1ccc(-c2ccc([N+](=O)[O-])cc2)o1	none
O=C(Cc1ccccc1)NCC(=O)N1CCN(c2ccccc2)CC1	none (no result: TRPN1 ag, TRPML3 ag)
CCCCn1c(N)c(N(CC(C)C)C(=O)CSc2nnc(-c3ccc(Cl)cc3)o2)c(=O)[nH]c1=O	none (no result: TRPN1 ag, TRPML3 ag)
Cc1cccc(CNS(=O)(=O)c2csc(C(N)=O)c2)c1	none (no result: TRPN1 ag, TRPML3 ag)
CCCCCCc1cc2cc(C(=O)Nc3cccc(OC)c3)c(=O)oc2cc1O	CRFR2-BP ag 57.1
Cc1ccc(C)c(N2CCN(c3ncccc3[N+](=O)[O-])CC2)c1	none (no result: TRPN1 ag, TRPML3 ag)
CN(Cc1cccs1)C(=O)CCCc1c[nH]c2ccccc12	TRPN1 ag 32, TRPML3 ag 32
O=C(Nc1ccccc1)Nc1ccc(F)c([N+](=O)[O-])c1	TRPN1 ag 20
O=C(N/N=C\c1c(O)ccc2ccccc12)c1cncc(Br)c1	V1R ag counter 154.5, CRFR2-BP ag 166.9, OXTR ag 152.4 (no result: TRPN1 ag, TRPML3 ag)
COc1cc(/C=C/C(=O)CC(=O)/C=C/c2ccc(O)c(OC)c2)ccc1O	V1R ag counter 24.5, CRFR2-BP ag 214.3, OXTR ag 33.0
O=C(N/N=C/c1c(O)n(-c2ccc(Cl)cn2)c(=O)c2ccccc12)c1ccncc1	CRFR2-BP ag 55.1
O=C(N/N=C/c1c(O)ccc2ccccc12)c1ccc(Br)o1	V1R ag counter 21.7, CRFR2-BP ag 101.2, OXTR ag 20.5 (no result: TRPN1 ag, TRPML3 ag)
COC(=O)C(Cc1c[nH]c2ccccc12)NC(=O)C(C)C (configuration not stated)	none
CCOC(=O)C1=C(Cc2ccc(C)cc2)C(=O)c2ccccc2C1=O	none (no result: CRFR2-BP ag)
O=C(NCCc1ccccc1)c1c[nH]c2ccccc2c1=O	CRFR2-BP ag 73 (no result: TRPN1 ag, V1R ag counter, OXTR potentiator, TRPML3 ag, OXTR ag)
CCOc1ccc(NC(=O)C2CC(=O)N(CCc3ccc(OC)c(OC)c3)C2)cc1OCC (configuration not stated)	none (no result: TRPN1 ag, TRPML3 ag)

Source: PubChem (several laboratories)
